In the library only some 5.7% were active in any assay of this set; here they are far more common.
Mdm2-MdmX inh – disrupts the human Mdm2-MdmX interaction | O15151+Q00987 | SaOS-2 split-luciferase Mdm2/MdmX complementation, luminescence | inhibition, % at 8 µM | hit rate 3% among 330,000;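 active means inhibition of at least 50% at 8 µM in the primary screen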
Target sequence (O15151 whole entry, looked up): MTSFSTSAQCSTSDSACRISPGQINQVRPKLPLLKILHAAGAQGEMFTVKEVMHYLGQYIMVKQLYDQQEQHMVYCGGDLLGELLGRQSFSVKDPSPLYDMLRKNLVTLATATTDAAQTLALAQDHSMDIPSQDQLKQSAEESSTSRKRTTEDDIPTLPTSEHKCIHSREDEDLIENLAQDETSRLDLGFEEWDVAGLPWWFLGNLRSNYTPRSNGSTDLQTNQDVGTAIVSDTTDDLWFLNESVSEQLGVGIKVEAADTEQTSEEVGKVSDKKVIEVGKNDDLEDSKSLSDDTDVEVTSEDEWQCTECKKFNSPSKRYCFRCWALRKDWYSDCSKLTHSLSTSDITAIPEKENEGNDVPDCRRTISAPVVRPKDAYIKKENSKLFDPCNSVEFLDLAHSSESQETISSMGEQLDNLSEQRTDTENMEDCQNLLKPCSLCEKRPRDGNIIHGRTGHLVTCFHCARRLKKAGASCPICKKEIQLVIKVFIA
Target sequence (Q00987 whole entry, looked up): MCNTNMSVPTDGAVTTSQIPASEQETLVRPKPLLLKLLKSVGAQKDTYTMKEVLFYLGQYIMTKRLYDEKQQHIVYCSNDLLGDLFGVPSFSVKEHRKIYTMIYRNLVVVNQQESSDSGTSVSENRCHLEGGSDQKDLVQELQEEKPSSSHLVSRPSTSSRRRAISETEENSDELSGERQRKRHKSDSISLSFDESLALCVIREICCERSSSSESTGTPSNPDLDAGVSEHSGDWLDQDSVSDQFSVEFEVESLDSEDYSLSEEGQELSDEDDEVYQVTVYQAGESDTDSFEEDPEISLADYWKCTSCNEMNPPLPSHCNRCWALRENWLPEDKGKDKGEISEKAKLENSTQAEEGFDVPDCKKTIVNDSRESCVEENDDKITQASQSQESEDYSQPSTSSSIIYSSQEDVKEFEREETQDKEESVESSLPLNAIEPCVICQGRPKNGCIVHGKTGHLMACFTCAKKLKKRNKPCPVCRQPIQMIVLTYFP
Beta cell apopt – beta cell apoptosis inhibition. hit rate 0.8% among 300,000. protection from apoptosis, % (test concentration not listed). INS-1E cytokine-induced death, ATP luminescence, 48 h; percent of positive-control rescue, neutral wells zero. AID 435005;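 active means Every replicate reaches about 75%, or at least half do and their mean reaches it too, limit read from the data; inconclusive means At least half of replicates reach the limit but their mean does not; inactive means Under half of replicates reach the limit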;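 further: 0% = cytokine-treated negative control wells and 100% = positive control rescue; higher means more ATP so stronger rescue from cytokine killing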
SKKanGAS inh – inhibitors of SKKanGAS S. pyogenes growth in kanamycin (SK-promoter or general growth effect) | BacTiter-Glo, 6 h | inhibition, % at 7.5 µM | hit rate 1.3% among 300,000 | AID 1662;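 active means mean replicate score, as percent of positive control median, at least 50; inconclusive means mean below 50 but one replicate at or above 50; inactive means mean and every replicate below 50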;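 further: strain carries kanamycin resistance gene driven by streptokinase promoter and grows in 40 µg/ml kanamycin; loss of luminescence reflects streptokinase promoter inhibition or plain growth inhibition; 0% = median of DMSO wells and 100% = positive control at its reference dose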
Calb FLC – affects C. albicans growth with fluconazole | AID 1979 | C. albicans CaCi-2 (fluconazole-resistant clinical isolate) + fluconazole, Alamar Blue growth, 48 h | hit rate 0.57% among 300,000 | growth inhibition, % (test concentration not listed);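 active means growth inhibition above about 58% in most replicates, limit read from the data, passing the limit was not always enough; inconclusive means exactly half the replicates above a set limit; inactive means most replicates below a set limit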;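 further: all wells also contain fluconazole at 8 µg/ml as a sub-toxic cotreatment; 0% = median of DMSO wells and 100% = median of geldanamycin control wells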
CSC inhib – cancer stem cell inhibition. inhibition, % at 7.5 µM. cancer stem cell-like cells viability, luminescence. AID 2717. hit rate 1.1% among 300,000; in the data active means inhibition above about 75%; inconclusive means no clear call, values can overlap the other calls; tested in HMLE shEcad cells
T cruzi inh – T. cruzi replication inhibition; T. cruzi beta-gal in NIH3T3, luminescence, 90 h; inhibition, % (concentration not given with the values); hit rate 1.4% among 300,000;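 active means mean inhibition across valid replicates above about 55%, limit read from the data; inconclusive means mean below that limit but half or more replicates reach it; inactive means mean below it, under half of replicates reach it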;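 further: signal also drops with host cell toxicity which is not excluded here; 0% = plate median of DMSO wells and 100% = zero luminescence signal; higher percent means less beta-gal luminescence so fewer parasites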
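Assay system: NIH/3T3 fibroblasts plus reporter T. cruzi. Amount: NIH/3T3 cells, 5,000 per well. Buffer or medium: DMEM, 2% fetal bovine serum. Doses: compound pinned at 50 nL/well, DMSO. Schedule: ≥90 h infection period, 3 h prior cell attachment. Signal: luminescent β-galactosidase signal after 60 min lysis. Read-out: parasite load inhibition, %.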
Mdm2-MdmX conf – human Mdm2/MdmX binding inhibition, confirmed; shares compounds with Mdm2-MdmX inh; luminescent assay; inhibition, % at 8 µM; hit rate 55% among 10,000; in the data active means inhibition above about 40%
Full FLuc ctr – full-length luciferase inhibition in Mdm2/MdmX counter-screen; shares compounds with Mdm2-MdmX inh; SaOS-2 full-length luciferase counterscreen, luminescence; inhibition, % at 8 µM; hit rate 77% among 6,200;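 active means mean inhibition at 8 µM reaching about 37%, which flags the compound as non-specific, limit read from the data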;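 further: p53-null SaOS-2 cells with luciferase driven by a doxycycline-inducible promoter; compound on cells about two nights before reading with doxycycline added after day one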
* marks the source's active call; other numbers are inactive results; ? = inconclusive; · = not tested or not shown.

SMILES	Mdm2-MdmX inh	Beta cell apopt	SKKanGAS inh	Calb FLC	CSC inhib	T cruzi inh	Mdm2-MdmX conf	Full FLuc ctr
COc1ccc(S(=O)(=O)Nc2cc3c(cc2C(C)=O)OCO3)cc1	63.1*	2.7	18.1	?	62.1	-7.5	50.9*	63.3*
COCCn1c(=S)[nH]c2cc(C(=O)N3CCCC(C)C3)ccc2c1=O (stereo not drawn)	-12.8	15.8	-2.2	6.7	-16.5	-13.6	·	·
NC(=O)COC(=O)c1cccc(NS(=O)(=O)/C=C/c2ccccc2)c1	-6.8	-3.4	-16.4	1.6	·	-3.8	·	·
CC(=O)OC[C@H]1O[C@@H](n2ncc(=O)[nH]c2=O)[C@H](OC(C)=O)[C@@H]1OC(C)=O	79.8*	-2.9	-3.9	·	21.6	5.1	59.1*	31.6
COc1ccc(-c2n[nH]c(=S)n2-c2ccccc2C)cc1OC	-2.0	-8.6	-2.0	1.5	26.5	-5.3	·	·
CC[C@H](C)[C@@H](C(=O)NCCCCCCCCCCC(=O)N1CCN(C(=O)OC(C)(C)C)CC1)n1cc(CCCCN=C(NC(=O)OC(C)(C)C)NC(=O)OC(C)(C)C)nn1	63.5*	112.2*	·	·	3.7	·	24.9	·
Cc1ccc(/C=C2/Sc3ccc(C(=O)NCc4ccccn4)cc3NC2=O)cc1	69.8*	1.4	-0.9	-2.1	-8.8	-29.8	32.3	·
CC(Nc1nc(-c2ccc(F)cc2)cs1)c1nc2cc(Cl)c(N3CCCCC3)cc2n1CCCO (stereo not drawn)	74.8*	16.1	21.5	-21.6	26.9	47.4	17.6	·
Cc1cccn2c(=O)c3cc(C(=O)NC4CCCCC4)c(=N)n(Cc4ccc(F)cc4)c3nc12	57.7*	5.1	-4.2	10.3	-7.7	12.6	17.9	·
CC(C)CC1NC(=O)N(CC(=O)Nc2ccc(OCc3ccccc3)cc2)C1=O (stereo not drawn)	-3.0	·	·	·	·	·	·	·
c1ccc(Nc2ccccc2)cc1	-1.4	-2.7	-7.3	-3.5	10.6	-1.0	·	·
Cc1cc(C(=O)COC(=O)c2ccc(O)cc2)c(C)n1-c1ccccc1F	56.8*	-2.0	-2.1	19.7	·	21.9	64.1*	137.8*
C/C(=N\NC(=O)c1ccc(F)cc1)c1ccccn1	97.3*	110.9*	88.5*	-10.4	104.3*	50.6	60.0*	58.2*
S=C(NNc1ccnc2cc(Cl)ccc12)Nc1ccc(Cl)cc1Cl	91.5*	15.1	70.9*	18.7	28.1	44.5	31.0	48.9*
O=C(NC1CC1)c1c(O)c2ccccc2[nH]c1=O	58.8*	-1.0	-1.7	6.9	7.5	-11.3	-6.3	·
CCCCCCCC[n+]1cccc2c3ccccc3ccc21	86.4*	107.6*	17.3	102.0*	31.8	67.8*	83.8*	23.3
CCCCc1ccc(C2C3=C(CC(C)(C)CC3=O)NC3=C2C(=O)c2ccccc23)cc1 (stereo not drawn)	55.1*	-1.8	39.5	-1.1	25.8	35.8	22.6	·
Cc1ccc(-c2nc3ncccc3o2)cc1NC(=O)Cc1ccc(Cl)cc1	92.6*	5.8	-1.1	5.5	·	-2.6	25.9	·
O=C(CNC(=O)c1ccccc1Br)N/N=C/c1ccccc1O	14.4	-0.1	0.3	19.2	·	-3.0	·	·
Nc1cc(=O)[nH]c(=O)n1CCCc1ccccc1	·	-4.1	-5.5	-0.7	-6.6	4.7	·	·
COCCCNC(=O)C[C@H]1C[C@H](C(=O)N2CCCCC2)[C@@]2(CCc3ccccc3)c3[nH]c4ccc(Cl)cc4c3CCN2C1=O	31.7	·	·	·	·	·	·	·
Cc1ccc(N=CC=C2OC(C)(C)C(C)(C)O2)c(C)c1	3.5	-3.1	-7.6	0.4	24.7	14.4	·	·
COc1ccc(/C(C)=N/Nc2cccc(C(=O)O)c2)cc1OC	12.7	-0.6	3.8	-2.7	-6.1	4.5	·	·
CCCC(C)NC(=O)CN1C(=O)c2cccc3cccc1c23 (stereo not drawn)	29.2	5.2	3.6	-5.1	7.1	-11.6	·	·
O=C(Nc1ccc(Cl)cc1)Nc1nnc(CSCc2ccc(Cl)cc2)s1	97.8*	?	-2.4	2.5	58.8	12.6	21.4	·
SMILES	Mdm2-MdmX inh	Beta cell apopt	SKKanGAS inh	Calb FLC	CSC inhib	T cruzi inh	Mdm2-MdmX conf	Full FLuc ctr
Cc1cccc(NC(=O)Cn2cnc3c(oc4ccccc43)c2=O)c1C	64.0*	-3.5	0.1	-6.6	-7.5	3.9	0.4	·
COc1ccc(NC(=O)CCNC(=O)c2ccc([N+](=O)[O-])cc2)cc1S(=O)(=O)N1CCCCC1	10.6	·	·	·	·	·	·	·
Cn1c(Sc2ccc(Br)cc2)c(C=O)c2ccccc21	83.6*	7.6	18.0	0.3	-13.3	3.5	72.0*	53.4*
N=c1c(C(=O)NCc2ccc(F)cc2)cc2c(=O)n3ccccc3nc2n1CCCN1CCOCC1	53.4*	12.4	·	·	-3.0	·	16.4	·
COc1ccc(OCCOC(=O)c2nc3nccc(C)n3n2)cc1	-14.6	-1.0	4.4	-8.7	0.4	-10.0	·	·
COC(=O)[C@@]12CCCN1[C@H](c1ccc(-c3ccc(C(C)=O)cc3)c(OC)c1)[C@H]1C(=O)N(C)C(=O)[C@H]12	18.4	-1.2	·	·	-5.2	·	·	·
CCC(=O)Nc1cccc(C(=O)OC)c1	-18.0	-3.3	-3.7	6.5	-6.6	0.6	·	·
Cc1sc(NC(=O)c2ccco2)c(C(c2cccnc2)N2CCN(CCO)CC2)c1C (stereo not drawn)	14.9	-1.5	-17.8	-12.1	-9.5	32.5	·	·
CC(C)Cc1nc2oc3c(NCC4CCCO4)ncnc3c2c2c1CCC2 (stereo not drawn)	53.1*	·	-0.5	0.8	23.2	-10.7	54.9*	75.2*
COc1cccc(N(CC(=O)NCCSCc2ccc(Cl)cc2)S(C)(=O)=O)c1	15.5	2.4	2.5	7.5	3.7	-5.4	·	·
O=C1N/C(=N/N=C/c2ccccc2O)SC1Cc1ccc(F)cc1 (stereo not drawn)	70.7*	87.4*	?	-10.1	49.3	8.9	53.3*	9.6
Cc1cc(C)n(C(=O)c2cc([N+](=O)[O-])cc([N+](=O)[O-])c2)n1	12.9	-2.8	0.2	9.0	1.5	-2.6	·	·
O=c1[nH]c(=O)n(CCc2ccc(F)cc2)c(O)c1C=NCc1ccc2c(c1)OCO2	80.0*	-3.2	-7.0	-3.8	·	-16.2	5.5	·
CC1(C)CCCN(Cc2c(O)ccc3c(=O)c(-c4nc5ccccc5s4)c(N)oc23)C1	14.3	2.0	13.6	-5.1	?	53.7	·	·
CC(=O)Nc1ccc(NC(=O)C2CCCCN2S(=O)(=O)c2ccc(C(C)(C)C)cc2)cc1 (stereo not drawn)	9.9	2.2	5.5	-15.1	16.0	-33.9	·	·
CCOC(=O)c1sc2nc(CSc3ccccc3Cl)[nH]c(=O)c2c1C	52.3*	2.4	13.6	2.9	5.3	14.0	-1.8	·
Cc1onc(C(=O)N2CCN(c3ccccc3)CC2)c1[N+](=O)[O-]	3.9	·	9.4	1.5	·	-7.5	·	·

Source: PubChem (several laboratories)
